By viability is commonly meant the share of living cells, or the viability signal relative to a control. One may read the cell viability as a per cent measure of how many cells are alive, often set against a control. A low value points to more harm to the cells. For orientation: inhibition means the drop in the measured response relative to a control, in per cent.

Values joined by “and” are separate entries in the source; they are usually repeats but may differ in a detail not shown here. Identical values can stand only once. Like-named read-outs stand apart in the source and are kept apart here.

Data set [1] is described as follows: In vitro cytotoxicity MTT assay. Format: cell-based, murine. The following applies: mouse, 3T3 murine fibroblast cells, cell viability. For orientation: Tetrazolium assays rely on reduction of a dye to a coloured formazan, in cell work by metabolically active cells.
Data set [2] deals with 3T3 murine fibroblast cells. The experiment in a line: In vitro cytotoxicity MTT assay. The class given is cell-based. Particulars: 50 µg/mL, 24 h.
The subject of a further data set is zebrafish embryos. The experiment in a line: Reactive oxygen species. The class given is in vivo. The gist of the method:
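Wild-type AB zebrafish embryos at 24 hpf, one per well and 10 per group, were exposed to five concentrations of test compound for 30, 60, 120 or 240 min. Controls were distilled water and 0.5 mM H2O2. Embryos were washed in PBS and spun 10,000 rpm, 5 min, 4°C. They were homogenized in cold PBS and spun 12,372 rpm, 30 min, 4°C. Supernatant was incubated with DCFH-DA (stock 10 mg/mL in DMSO) 30 min in the dark; fluorescence read at ex 485/em 530 nm, in triplicate.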

The test system of data set [3] is MSSA. The experiment in a line: Kirby-Bauer disk diffusion test. Format: cell-based, Staphylococcus aureus. The following applies: 18 h. The essentials: (§1)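 Disk diffusion followed CLSI 2013. Sterile disks soaked in test compound (0–1000 µg/mL) were placed on MH agar and held 30 min at room temperature for diffusion. Plates were then incubated 18 h at 37°C and zones of inhibition read. Controls were distilled water (negative) and a 30 µg cefoxitin disk (positive). Strains were MSSA ATCC 25923 and community-acquired MRSA-pvl+ (A33) and pvl- (172817) lab isolates.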
In general terms: In agar diffusion tests the substance spreads into inoculated agar from a disc or well.

The subject of data set [4] is MRSA-pvl+. The experiment in a line: Kirby-Bauer disk diffusion test. Format: cell-based, Staphylococcus aureus. The following applies: 18 h. The gist of the method:
as §1

In data set [5] the test system is MRSA-pvl-. The experiment in a line: Kirby-Bauer disk diffusion test. Particulars: 18 h. Format: cell-based, Staphylococcus aureus. The essentials: as §1
The test system of data set [6] is MRSA. The experiment in a line: CFU counting method. Format: cell-based. The following applies: Staphylococcus aureus, read-out: percentage of inhibition (CFU). The gist of the method: (§2)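 S. aureus strains (MRSA ATCC 700699; community-acquired MRSA-pvl+ A33 and MRSA-pvl- 172817 from the lab collection) at 1.5 × 10^5 CFU/mL were combined in well plates with MH broth and test compound (0–1000 μg/mL). Plates were shaken 4 h at 37°C, then diluted 100-fold and swabbed onto MH agar. After drying at room temperature, plates were incubated 18 h at 37°C and colonies counted. Percentage inhibition was calculated relative to distilled water (negative control); cefoxitin served as positive control.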

The subject of data set [7] is MRSA-pvl+. The experiment in a line: CFU counting method. Format: cell-based. The following applies: Staphylococcus aureus, read-out: percentage of inhibition (CFU). The gist of the method:
as §2

Data set [8] concerns MRSA-pvl-. The experiment in a line: CFU counting method. The class given is cell-based, Staphylococcus aureus. The following applies: 50 µg/mL. The gist of the method: as §2
Data set [9] relates to MRSA. The experiment in a line: Time-kill experiment. The class given is cell-based, Staphylococcus aureus. Particulars: for inhibition at 150 µg/mL: Staphylococcus aureus, MRSA, read-out: percentage of inhibition (time-kill). The essentials: (§3)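 S. aureus suspension (1.5 × 10^5 CFU/mL) and test compound, prepared at 150 μg/mL before mixing, were added in equal volumes to flasks of MH broth. A flask without test compound served as control. Flasks were shaken at 150 rpm and 37°C for 24 h. At set intervals, 100 μL aliquots were spread on MH agar for colony counts.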

Data set [10] concerns MSSA. The experiment in a line: Time-kill experiment. The class given is cell-based, Staphylococcus aureus. The gist of the method: as §3
Data set [11] relates to MRSA. The experiment in a line: HRTEM observation of treated bacteria. Particulars: 150 µg/mL for 12 h. Format: cell-based, Staphylococcus aureus. The gist of the method:
(§4)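 After the time-kill exposure, MRSA (ATCC 700699) and MSSA (ATCC 25923) cells were processed for electron microscopy. Reagents included glutaraldehyde, cacodylate buffer, osmium tetroxide and acetone, followed by resin embedding. Sections of 1 µm were cut and stained with toluidine blue, and areas were chosen by light microscopy. Sections were then mounted on 100-mesh copper grids, stained 15 min with 1% aqueous uranyl acetate, washed, and imaged at 100 kV.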

The subject of data set [12] is MSSA. The experiment in a line: HRTEM observation of treated bacteria. The class given is cell-based, Staphylococcus aureus. Particulars: 150 µg/mL for 12 h. The essentials:
as §4

In data set [13] the test system is MRSA-pvl+. The experiment in a line: Time-kill experiment. The following applies: >3 h of exposure (Figure S2). Format: cell-based, Staphylococcus aureus. The gist of the method: as §3
Data set [14] has as its system MRSA-pvl-. The experiment in a line: Time-kill experiment. Format: cell-based, Staphylococcus aureus. The following applies: >3 h of exposure (Figure S2). The gist of the method: as §3

In data set [1] (24 h), `O=C(O)c1cc(O)c(O)c(O)c1` [GA, Gallic acid] returned a viability at 24 h, 50 µg/mL of 22.2%. The molecule further showed a viability at 72 h, 50 µg/mL in data set [1] (72 h) of 4.95%. Further, the cell viability in data set [2] is given as 22.16%. Also, the ROS content result in the data set on zebrafish embryos (50 and 300 μg/mL, 60 min post-exposure) is given as “significantly elevated”; in the data set with zebrafish embryos (30 min of exposure), “comparable ROS content to control groups”; with zebrafish embryos (120 min post-exposure), “reverted to the normal range”. Besides, the “concentration at which growth is inhibited (zone of inhibition)” value is 150 µg/mL in the data set on MSSA [3]; 300 µg/mL with MRSA-pvl+ [4]; 300 µg/mL and 150 µg/mL with MRSA-pvl- [5]. Besides, the inhibition at 50 µg/mL in the data set with MRSA [6] came to 98.3%; in the data set on MRSA-pvl+ [7], 80.1%. In addition, the “inhibition (CFU)” value in the data set on MRSA-pvl- [8] is recorded as “significant inhibition”. Moreover, the inhibition at 150 µg/mL turned out to be 44.9% in the data set on MRSA [9] (2 h); 29.4% with MRSA [9]; 50.7% in the data set on MSSA [10] (Staphylococcus aureus, MSSA, 2 h, read-out: percentage of inhibition (time-kill)). Further, the “morphological changes of bacterial cells (HRTEM)” value is “disrupted morphology and damaged surface” with MRSA [11]; “disrupted morphology and damaged surface” with MSSA [12].

`CO[C@@]1(NC(=O)Cc2cccs2)C(=O)N2C(C(=O)O)=C(COC(N)=O)CS[C@@H]21` [CFX, cefoxitin]: the “inhibition (time-kill)” value in the data set on MRSA [9] (>3 h of exposure (Figure S2)), with MSSA [10] (>3 h of exposure (Figure S2)), in the data set on MRSA-pvl+ [13] and in the data set on MRSA-pvl- [14] was “total inhibition” each time.

Values taken from paper PMC9719714 (International Journal of Nanomedicine, 2022).
